ChEMBL document CHEMBL1240523, “Small-molecule inhibitors of NADPH oxidase 4” (J Med Chem, 2010)
pIC50: −log10 of the molar value.

What was measured:
Assay type in all cases: cell-based
[1] = biological target: T1, NADPH oxidase 4 (Homo sapiens) (UniProt Q9NPH5); assay: Inhibition of NOX4 expressed in HEK293 FS cells at 10 uM assessed as H2O2 production by H2O2/Tyr/LPO assay
T1 sequence (whole entry): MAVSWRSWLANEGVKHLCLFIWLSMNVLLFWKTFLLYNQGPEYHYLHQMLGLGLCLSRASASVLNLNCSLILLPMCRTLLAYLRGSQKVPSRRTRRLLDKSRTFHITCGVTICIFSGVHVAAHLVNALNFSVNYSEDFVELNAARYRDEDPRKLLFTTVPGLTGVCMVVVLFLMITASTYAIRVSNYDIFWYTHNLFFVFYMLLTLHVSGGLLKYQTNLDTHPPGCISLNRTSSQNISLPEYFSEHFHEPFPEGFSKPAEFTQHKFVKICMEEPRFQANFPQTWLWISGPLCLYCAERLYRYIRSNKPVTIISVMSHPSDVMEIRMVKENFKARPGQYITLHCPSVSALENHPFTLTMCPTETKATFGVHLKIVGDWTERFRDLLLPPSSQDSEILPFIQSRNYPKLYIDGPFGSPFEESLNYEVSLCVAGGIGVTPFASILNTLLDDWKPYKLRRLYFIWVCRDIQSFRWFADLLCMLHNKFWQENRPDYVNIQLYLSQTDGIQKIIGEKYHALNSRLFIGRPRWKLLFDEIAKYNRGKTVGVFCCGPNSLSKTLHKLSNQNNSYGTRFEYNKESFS
Procedure, shortened: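 Primary screen at 10 μM in the H2O2/Tyr/LPO cellular assay. HEK 293 FS cells overexpress NOX4. The LPO enzyme forms fluorescent o,o'-dityrosine from L-tyrosine and H2O2, detected by spectrofluorometric plate reader. Inhibition expressed relative to DPI.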

NADPH oxidase 4 = biological target: T2, NADPH oxidase 4 (Homo sapiens, UniProt Q9NPH5); assay: Inhibition of NOX4 expressed in HEK293 FS cells assessed as H2O2 production by H2O2/Tyr/LPO assay
T2 sequence (Q9NPH5 whole entry): T1 sequence (whole entry)
Procedure, shortened: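 Cell-based H2O2/Tyr/LPO assay in free-style HEK 293 F cells transfected to overexpress constitutively H2O2-producing NOX4. NOX4-generated H2O2 drives LPO conversion of L-tyrosine to fluorescent o,o'-dityrosine, read on a spectrofluorometric plate reader. IC50 estimated from an eight-point curve, 1/2 dilution series from 10 to 0.078 μM.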

[2] = Cytotoxicity against human free style HEK293 cells after 72 hrs; conditions: FreeStyle HEK293 cells
Procedure, shortened: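 Luminescent cell viability kit read-out; cells exposed to 10 μM compound for 72 h. Values expressed as percentage of live cells.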

[3] = biological target: T1, NADPH oxidase 4 (Homo sapiens); assay: Inhibition of NOX4 expressed in HEK293 FS cells at 10 uM assessed as H2O2 production by H2O2/Tyr/LPO assay substituted with 3 uM H2O2; conditions: values are per cent of control
Procedure, shortened: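 Redox-activity counter-screen: transfected cells replaced by 3 μM H2O2 in the H2O2/Tyr/LPO read-out (LPO plus L-tyrosine giving fluorescent dityrosine). Compounds at 10 μM final, to detect breakdown of H2O2 independent of NOX4.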

Structure (SMILES)	inhibition [1] [%]	pIC50 (NADPH oxidase 4)	cytotoxicity at 72 h [2] [%]	% inhibition of H2O2 signal (cell-free redox counter-screen) [3] [%]
O=c1c(O)c(-c2ccc(O)cc2)oc2cc(O)cc(O)c12 [KAEMPFEROL]	105	5.92	119	2.09
O=C(N/N=C/c1cccc(O)c1O)C(=O)N/N=C/c1cccc(O)c1O	103	6.04	67.2	-4.58
O=c1cc(-c2ccc(O)c(O)c2)oc2cc(O)cc(O)c12 [LUTEOLIN]	106	6.07	110	–
O=c1c2cc(O)c(O)cc2c2cc(O)c(O)cc2n1Cc1ccc([N+](=O)[O-])cc1	93	5.80	108	-6.11
COC(=O)c1cc(NCc2ccccc2O)ccc1O	91	5.90	106	3.83
O=c1cc(-c2ccc(O)cc2)oc2cc(O)cc(O)c12 [APIGENIN]	105	5.95	108	-1.2
O=C(O)c1cc(NCc2ccccc2O)ccc1O	89	6.02	102	5.35
Nc1ccc(Nc2ncnc3c2sc2ccc(N)cc23)cc1	101	5.97	60.5	-2.78
COc1cc(/C=C2\C(=O)Nc3ccc(NC(C)=O)cc32)ccc1O	104	5.85	112	-5.16
C=CCN(CC=C)C(=S)/N=C1\C(=O)Nc2cc(C)c(O)c(C)c21	100	–	–	–
O=c1c(O[C@H]2O[C@H](CO)[C@@H](O)[C@H](O)[C@H]2O)c(-c2ccc(O)c(O)c2)oc2cc(O)cc(O)c12 [MIQUELIANIN]	105	–	–	-1.86
C=CCN(CC=C)C(=S)N=C1C(=O)Nc2cc(C)c(O)c(C)c21	–	6.00	97.8	–
N#Cc1ccccc1Cn1c(=O)c2cc(O)c(O)cc2c2cc(O)c(O)cc21	97	6.23	108	4.8
O=c1c(O)c(-c2ccc(O)c(O)c2)oc2cc(O)cc(O)c12 [QUERCETIN]	94	6.17	102	–
Nc1cccc(Nc2ncnc3c2sc2ccc(N)cc23)c1	98	6.62	106	17.9
O=C(NCCc1ccc(O)c(O)c1)C(=O)Nc1cccc([N+](=O)[O-])c1	104	5.79	74.9	-3.5
O=c1c2cc(O)c(O)cc2c2cc(O)c(O)cc2n1Cc1cccc([N+](=O)[O-])c1	101	6.59	112	-4.9
COc1cc(CCNC(=O)C(=O)Nc2cccc(N)c2)ccc1O	104	5.89	82.4	-3.3
O=c1c2cc(O)c(O)cc2c2cc(O)c(O)cc2n1Cc1ccccc1S(=O)(=O)c1ccccc1	95	5.80	113	-1.05
CC(C)c1cc(/C=C2\C(=O)Nc3ccccc32)cc(C(C)C)c1O	102	6.20	18.7	-0.88
COc1cc(O)c2c(=O)c(OC)c(-c3ccc(O)c(O)c3)oc2c1	88	5.99	–	–
O=c1c2cc(O)c(O)cc2c2cc(O)c(O)cc2n1Cc1cc([N+](=O)[O-])ccc1O	104	6.77	90.6	-4.8
O=C(O)c1cc(NCc2cc(O)ccc2O)ccc1O [LAVENDUSTIN C]	82	5.87	88.7	72.4
COc1cc(O)cc2oc(-c3ccc(O)c(O)c3)c(O)c(=O)c12	100	6.13	121	3.17
O=C1Nc2ccc([N+](=O)[O-])cc2/C1=C/c1ccc(O)c(O)c1	102	5.95	123	0.39
O=C(N/N=C/c1ccc(O)c(O)c1)C(=O)N/N=C/c1ccc(O)c(O)c1	105	5.94	99.5	7.6
